In ChEMBL document CHEMBL1124149 (1988):
Converted amounts (≈) assume the structure as drawn.

Key:
Assay type in all cases: functional
Human alphaherpesvirus 2 [1] = assay: In vitro minimum inhibitory concentration to inhibit HSV-2 (G)-induced cytopathogenicity in PRK cells by 50%
Method in brief: (§1)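 Antiviral read-out was virus-induced cytopathogenicity in primary rabbit kidney (PRK) cell cultures. The value is the compound concentration needed to reduce cytopathogenicity by 50%.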

Human alphaherpesvirus 2 [2] = assay: In vitro minimum inhibitory concentration to inhibit HSV-2 (Lyons)-induced cytopathogenicity in PRK cells by 50%; method in brief: as §1
Equid alphaherpesvirus 1 = assay: In vitro minimum inhibitory concentration to inhibit EHV-1-induced cytopathogenicity in PRK cells by 50%; method in brief: as §1
Human alphaherpesvirus 1 [3] = assay: In vitro minimum inhibitory concentration to inhibit HSV-1 (F)-induced cytopathogenicity in primary rabbit kidney cells by 50%; method in brief: as §1
[4] = In vitro minimum inhibitory concentration to inhibit […] (incorporation of [methyl-3H]dThd) in PRK cells by 50%
Cytomegalovirus [5] = assay: In vitro minimum inhibitory concentration to inhibit CMV (Davis)-induced cytopathogenicity in HEL cells by 50%; details: Human betaherpesvirus 5
Human alphaherpesvirus 2 [6] = assay: In vitro minimum inhibitory concentration to inhibit HSV-2 (196)-induced cytopathogenicity in PRK cells by 50%; method in brief: as §1
[7] = system: Bovine alphaherpesvirus 1; assay: In vitro minimum inhibitory concentration to inhibit BHV-1-induced cytopathogenicity in PRK cells by 50%; method in brief: as §1
Suid alphaherpesvirus 1 = assay: In vitro minimum inhibitory concentration to inhibit SHV-1-induced cytopathogenicity in PRK cells by 50%; method in brief: as §1
Human alphaherpesvirus 1 [8] = assay: In vitro minimum inhibitory concentration to inhibit thymidine deficient HSV-1 (B2006)-induced cytopathogenicity in PRK cells by 50%; method in brief: as §1
Human alphaherpesvirus 1 [9] = assay: In vitro minimum inhibitory concentration to inhibit thymidine deficient HSV-1 (VMV 1837)- induced cytopathogenicity in PRK cells by 50%; method in brief: as §1
Human alphaherpesvirus 1 [10] = assay: In vitro minimum inhibitory concentration to inhibit HSV-1 (KOS)-induced cytopathogenicity in primary rabbit kidney cells by 50%; method in brief: as §1
Human alphaherpesvirus 1 [11] = assay: In vitro minimum inhibitory concentration to inhibit HSV-1 (McIntyre)-induced cytopathogenicity in PRK cells by 50%; method in brief: as §1
Human alphaherpesvirus 3 [12] = assay: In vitro minimum inhibitory concentration to inhibit VZV (YS)-induced cytopathogenicity in HEL cells by 50%
Human alphaherpesvirus 3 [13] = assay: In vitro minimum inhibitory concentration to inhibit thymidine deficient VZV (YSR)-induced cytopathogenicity in HEL cells by 50%
Cytomegalovirus [14] = assay: In vitro minimum inhibitory concentration to inhibit CMV (AD-169)-induced cytopathogenicity in HEL cells by 50%; details: Human betaherpesvirus 5
Human alphaherpesvirus 3 [15] = assay: In vitro minimum inhibitory concentration to inhibit VZV (Oka)-induced cytopathogenicity in HEL cells by 50%
L1210 = assay: Antitumor activity against murine leukemia L1210 cells; details: Mus musculus; read-out: MIC
Method in brief: (§2)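 Tumor cell proliferation assay. Murine leukemia L1210 and murine mammary carcinoma FM3A cells were grown in culture with the compound. The value is the concentration inhibiting cell proliferation by 50%.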

FM3A = assay: Antitumor activity against murine mammary carcinoma FM3A cells; details: Mus musculus; read-out: MIC; method in brief: as §2

In the case of `Nc1nc2c(ncn2COCCO)c(=O)[nH]1` [ACYCLOVIR], the MIC (Human alphaherpesvirus 2 [1]) is reported as 0.07 µg/mL (≈ 0.311 µM), the MIC (Human alphaherpesvirus 2 [2]) is reported as 0.2 µg/mL (≈ 0.888 µM) and the MIC (Equid alphaherpesvirus 1) is reported as 0.2 µg/mL (≈ 0.888 µM). The MIC (Human alphaherpesvirus 1 [3]) was 0.1 µg/mL (≈ 0.444 µM), the MIC [4] was 8 µg/mL (≈ 35.5 µM) and the MIC (Cytomegalovirus [5]) was 20 µg/mL (≈ 88.8 µM). The MIC (Human alphaherpesvirus 2 [6]) was 0.07 µg/mL (≈ 0.311 µM), the MIC [7] was 7 µg/mL (≈ 31.1 µM) and the MIC (Suid alphaherpesvirus 1) was 7 µg/mL (≈ 31.1 µM). The MIC (Human alphaherpesvirus 1 [8]) was 20 µg/mL (≈ 88.8 µM), the MIC (Human alphaherpesvirus 1 [9]) was 20 µg/mL (≈ 88.8 µM) and the MIC (Human alphaherpesvirus 1 [10]) was 0.2 µg/mL (≈ 0.888 µM). It also gave an MIC (Human alphaherpesvirus 1 [11]) of 0.2 µg/mL (≈ 0.888 µM).
Work on `Cn1c[n+](COCCO)c2nc(N)nc([O-])c21.O=S(=O)(O)O` yielded an MIC (Human alphaherpesvirus 2 [1]) of 40 µg/mL, an MIC (Human alphaherpesvirus 2 [2]) of 100 µg/mL and an MIC (Human alphaherpesvirus 3 [12]) greater than 100 µg/mL. It also gave an MIC (Equid alphaherpesvirus 1) greater than 400 µg/mL, an MIC (Human alphaherpesvirus 1 [3]) of 70 µg/mL and an MIC ([4]; Oryctolagus cuniculus) greater than 400 µg/mL. The MIC (Cytomegalovirus [5]) was greater than 100 µg/mL, the MIC (Human alphaherpesvirus 2 [6]) was 100 µg/mL and the MIC (Human alphaherpesvirus 3 [13]) was greater than 100 µg/mL. It also gave an MIC [7] greater than 400 µg/mL, an MIC (Suid alphaherpesvirus 1) greater than 400 µg/mL and an MIC (Cytomegalovirus [14]) greater than 100 µg/mL. The MIC (Human alphaherpesvirus 1 [8]) was greater than 400 µg/mL, the MIC (Human alphaherpesvirus 1 [9]) was greater than 400 µg/mL and the MIC (Human alphaherpesvirus 3 [15]) was greater than 100 µg/mL. It also gave an IC50 (L1210) greater than 100 µg/mL, an IC50 (FM3A) greater than 100 µg/mL and an MIC (Human alphaherpesvirus 1 [10]) of 70 µg/mL. It also gave an MIC (Human alphaherpesvirus 1 [11]) of 70 µg/mL.
Work on `Cc1cn2c([O-])c3c(nc2n1)[n+](COCCO)cn3C` yielded an MIC (Human alphaherpesvirus 2 [1]) of 70 µg/mL (≈ 252 µM), an MIC (Human alphaherpesvirus 2 [2]) of 70 µg/mL (≈ 252 µM) and an MIC (Human alphaherpesvirus 3 [12]) greater than 100 µg/mL. For the same molecule, the MIC (Equid alphaherpesvirus 1) was greater than 400 µg/mL, the MIC (Human alphaherpesvirus 1 [3]) was 70 µg/mL (≈ 252 µM) and the MIC ([4]; Oryctolagus cuniculus) was greater than 400 µg/mL. The MIC (Cytomegalovirus [5]) was greater than 100 µg/mL, the MIC (Human alphaherpesvirus 2 [6]) was 70 µg/mL (≈ 252 µM) and the MIC (Human alphaherpesvirus 3 [13]) was greater than 100 µg/mL. For the same molecule, the MIC [7] was greater than 400 µg/mL, the MIC (Suid alphaherpesvirus 1) was greater than 400 µg/mL and the MIC (Cytomegalovirus [14]) was greater than 100 µg/mL. The MIC (Human alphaherpesvirus 1 [8]) was greater than 400 µg/mL, the MIC (Human alphaherpesvirus 1 [9]) was greater than 400 µg/mL and the MIC (Human alphaherpesvirus 3 [15]) was greater than 100 µg/mL. The IC50 (L1210) was greater than 100 µg/mL, the IC50 (FM3A) was greater than 100 µg/mL and the MIC (Human alphaherpesvirus 1 [10]) was 70 µg/mL (≈ 252 µM). It also gave an MIC (Human alphaherpesvirus 1 [11]) of 70 µg/mL (≈ 252 µM).
Work on `Cc1cn2c(=O)c3ncn(COCCO)c3nc2n1C` yielded an MIC (Human alphaherpesvirus 2 [1]) greater than 400 µg/mL, an MIC (Human alphaherpesvirus 2 [2]) greater than 400 µg/mL and an MIC (Human alphaherpesvirus 3 [12]) greater than 100 µg/mL. The MIC (Equid alphaherpesvirus 1) was greater than 400 µg/mL, the MIC (Human alphaherpesvirus 1 [3]) was greater than 400 µg/mL and the MIC ([4]; Oryctolagus cuniculus) was greater than 4000 µg/mL. The MIC (Cytomegalovirus [5]) was greater than 100 µg/mL, the MIC (Human alphaherpesvirus 2 [6]) was greater than 400 µg/mL and the MIC (Human alphaherpesvirus 3 [13]) was greater than 100 µg/mL. For the same molecule, the MIC [7] was greater than 400 µg/mL, the MIC (Suid alphaherpesvirus 1) was greater than 400 µg/mL and the MIC (Cytomegalovirus [14]) was greater than 100 µg/mL. The MIC (Human alphaherpesvirus 1 [8]) was greater than 400 µg/mL, the MIC (Human alphaherpesvirus 1 [9]) was greater than 400 µg/mL and the MIC (Human alphaherpesvirus 3 [15]) was greater than 100 µg/mL. For the same molecule, the IC50 (L1210) was greater than 100 µg/mL, the IC50 (FM3A) was greater than 100 µg/mL and the MIC (Human alphaherpesvirus 1 [10]) was greater than 400 µg/mL. The MIC (Human alphaherpesvirus 1 [11]) was greater than 400 µg/mL.
For `CNc1nc(O)c2ncn(COCCO)c2n1`, the MIC (Human alphaherpesvirus 2 [1]) was 300 µg/mL (≈ 1250 µM), the MIC (Human alphaherpesvirus 2 [2]) was greater than 400 µg/mL and the MIC (Human alphaherpesvirus 3 [12]) was greater than 100 µg/mL. The MIC (Equid alphaherpesvirus 1) was greater than 400 µg/mL, the MIC (Human alphaherpesvirus 1 [3]) was greater than 400 µg/mL and the MIC ([4]; Oryctolagus cuniculus) was greater than 400 µg/mL. It also gave an MIC (Cytomegalovirus [5]) greater than 100 µg/mL, an MIC (Human alphaherpesvirus 2 [6]) greater than 400 µg/mL and an MIC (Human alphaherpesvirus 3 [13]) greater than 100 µg/mL. It also gave an MIC [7] greater than 400 µg/mL, an MIC (Suid alphaherpesvirus 1) greater than 400 µg/mL and an MIC (Cytomegalovirus [14]) greater than 100 µg/mL. It also gave an MIC (Human alphaherpesvirus 1 [8]) greater than 400 µg/mL, an MIC (Human alphaherpesvirus 1 [9]) greater than 400 µg/mL and an MIC (Human alphaherpesvirus 3 [15]) greater than 100 µg/mL. It also gave an IC50 (L1210) greater than 100 µg/mL, an IC50 (FM3A) greater than 100 µg/mL and an MIC (Human alphaherpesvirus 1 [10]) greater than 400 µg/mL. For the same molecule, the MIC (Human alphaherpesvirus 1 [11]) was greater than 400 µg/mL.
`Cc1cn2c(O)c3ncn(COCCO)c3nc2n1` gave an MIC (Human alphaherpesvirus 2 [1]) of 0.7 µg/mL (≈ 2.66 µM), an MIC (Human alphaherpesvirus 2 [2]) of 2 µg/mL (≈ 7.6 µM) and an MIC (Human alphaherpesvirus 3 [12]) of 20 µg/mL (≈ 76 µM). For the same molecule, the MIC (Equid alphaherpesvirus 1) was 20 µg/mL (≈ 76 µM), the MIC (Human alphaherpesvirus 1 [3]) was 2 µg/mL (≈ 7.6 µM) and the MIC ([4]; Oryctolagus cuniculus) was 257 µg/mL (≈ 976 µM). The MIC (Cytomegalovirus [5]) was greater than 100 µg/mL, the MIC (Human alphaherpesvirus 2 [6]) was 0.7 µg/mL (≈ 2.66 µM) and the MIC (Human alphaherpesvirus 3 [13]) was greater than 100 µg/mL. For the same molecule, the MIC [7] was greater than 400 µg/mL, the MIC (Suid alphaherpesvirus 1) was greater than 400 µg/mL and the MIC (Cytomegalovirus [14]) was greater than 100 µg/mL. It also gave an MIC (Human alphaherpesvirus 1 [8]) of 400 µg/mL (≈ 1520 µM), an MIC (Human alphaherpesvirus 1 [9]) of 400 µg/mL (≈ 1520 µM) and an MIC (Human alphaherpesvirus 3 [15]) of 20 µg/mL (≈ 76 µM). For the same molecule, the IC50 (L1210) was greater than 100 µg/mL, the IC50 (FM3A) was greater than 100 µg/mL and the MIC (Human alphaherpesvirus 1 [10]) was 2 µg/mL (≈ 7.6 µM). For the same molecule, the MIC (Human alphaherpesvirus 1 [11]) was 2 µg/mL (≈ 7.6 µM).
`Cn1c(N)nc2c(ncn2COCCO)c1=O` showed an MIC (Human alphaherpesvirus 2 [1]) of 1 µg/mL (≈ 4.18 µM), an MIC (Human alphaherpesvirus 2 [2]) of 2 µg/mL (≈ 8.36 µM) and an MIC (Human alphaherpesvirus 3 [12]) of 20 µg/mL (≈ 83.6 µM). For the same molecule, the MIC (Equid alphaherpesvirus 1) was 10 µg/mL (≈ 41.8 µM), the MIC (Human alphaherpesvirus 1 [3]) was 2 µg/mL (≈ 8.36 µM) and the MIC ([4]; Oryctolagus cuniculus) was greater than 400 µg/mL. For the same molecule, the MIC (Cytomegalovirus [5]) was greater than 100 µg/mL, the MIC (Human alphaherpesvirus 2 [6]) was 2 µg/mL (≈ 8.36 µM) and the MIC (Human alphaherpesvirus 3 [13]) was greater than 100 µg/mL. The MIC [7] was greater than 400 µg/mL, the MIC (Suid alphaherpesvirus 1) was 70 µg/mL (≈ 293 µM) and the MIC (Cytomegalovirus [14]) was greater than 100 µg/mL. For the same molecule, the MIC (Human alphaherpesvirus 1 [8]) was 300 µg/mL (≈ 1250 µM), the MIC (Human alphaherpesvirus 1 [9]) was 300 µg/mL (≈ 1250 µM) and the MIC (Human alphaherpesvirus 3 [15]) was 20 µg/mL (≈ 83.6 µM). The IC50 (L1210) was greater than 100 µg/mL, the IC50 (FM3A) was greater than 100 µg/mL and the MIC (Human alphaherpesvirus 1 [10]) was 1 µg/mL (≈ 4.18 µM). The MIC (Human alphaherpesvirus 1 [11]) was 2 µg/mL (≈ 8.36 µM).
